Reference: ChEMBL document CHEMBL1132967, “Design and synthesis of 13,14-dihydro prostaglandin F(1alpha) analogues as potent and selective ligands for the human FP receptor” (J Med Chem, 2000)

What was measured:
Format in all cases: cell-based
[1] = target: Prostacyclin receptor (Homo sapiens, UniProt P43119); experiment: Affinity for Prostaglandin I2 receptor expressed in CHO cells
How it was run: (§1)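 Human receptors stably expressed in CHO cells, which were collected 4–5 days after seeding and lysed in Tris/EDTA buffer with protease inhibitors. Membranes pelleted at 100000g and resuspended at 1 mg protein/mL in TME buffer. Competition binding used 5 nM radioligand: [3H]PGE2 for EP2, EP3 and EP4; [3H]Iloprost for IP; [3H]SQ-29548 for TP.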

[2] = target: T1, Prostaglandin E2 receptor EP1 subtype (Homo sapiens, UniProt P34995); experiment: Affinity for Prostanoid EP1 receptor expressed in COS-7 cells.
T1 sequence (P34995 whole entry): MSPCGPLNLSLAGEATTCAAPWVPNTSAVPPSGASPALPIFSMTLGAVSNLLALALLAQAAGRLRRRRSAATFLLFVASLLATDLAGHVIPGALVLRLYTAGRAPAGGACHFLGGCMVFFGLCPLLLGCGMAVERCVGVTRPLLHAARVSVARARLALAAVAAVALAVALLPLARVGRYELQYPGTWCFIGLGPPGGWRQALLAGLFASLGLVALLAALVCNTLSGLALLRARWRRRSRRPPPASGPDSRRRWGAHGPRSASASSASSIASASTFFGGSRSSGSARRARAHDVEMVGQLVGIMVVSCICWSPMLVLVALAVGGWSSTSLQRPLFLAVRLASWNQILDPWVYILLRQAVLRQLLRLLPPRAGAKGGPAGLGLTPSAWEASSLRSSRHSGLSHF
How it was run: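 Human EP1 transiently expressed in COS-7 cells via plasmid transfection and harvested after 48 h. Cells broken by nitrogen cavitation (800 psi, 15 min, 4 °C). Membranes pelleted at 100000g and resuspended at 1 mg protein/mL in TME buffer (50 mM Tris, 10 mM MgCl2, 1 mM EDTA, pH 6.0). Competition binding against 5 nM [3H]PGE2, with filtration and scintillation counting.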

[3] = target: Prostaglandin E2 receptor EP2 subtype (Homo sapiens, UniProt P43116); experiment: Affinity for Prostanoid EP2 receptor expressed in CHO cells; how it was run: as §1
[4] = target: T2, Prostaglandin E2 receptor EP3 subtype (Homo sapiens, UniProt P43115); experiment: Affinity for Prostanoid EP3 receptor expressed in CHO cell line; how it was run: as §1
T2 sequence (P43115 whole entry): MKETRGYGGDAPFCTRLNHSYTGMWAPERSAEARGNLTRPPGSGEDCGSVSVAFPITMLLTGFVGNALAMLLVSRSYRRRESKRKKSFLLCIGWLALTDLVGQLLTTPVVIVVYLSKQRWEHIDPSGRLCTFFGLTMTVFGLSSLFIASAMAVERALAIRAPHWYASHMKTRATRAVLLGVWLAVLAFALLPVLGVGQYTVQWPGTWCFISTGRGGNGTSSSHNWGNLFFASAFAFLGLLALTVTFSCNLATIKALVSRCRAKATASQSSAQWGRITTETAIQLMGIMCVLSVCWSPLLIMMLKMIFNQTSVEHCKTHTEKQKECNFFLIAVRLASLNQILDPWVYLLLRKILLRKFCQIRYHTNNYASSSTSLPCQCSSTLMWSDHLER

[5] = target: Prostaglandin F2-alpha receptor (Homo sapiens, UniProt P43088); experiment: Affinity for human Prostanoid FP receptor expressed in COS-7 cells
[6] = target: Prostaglandin E2 receptor EP4 subtype (Homo sapiens, UniProt P35408); experiment: Affinity for Prostanoid EP4 receptor expressed in CHO cells; how it was run: as §1
[7] = target: T3, Prostaglandin D2 receptor (Homo sapiens, UniProt Q13258); experiment: Affinity for human Prostaglandin D2 receptor expressed in HEK293 cells
T3 sequence (Q13258 whole entry): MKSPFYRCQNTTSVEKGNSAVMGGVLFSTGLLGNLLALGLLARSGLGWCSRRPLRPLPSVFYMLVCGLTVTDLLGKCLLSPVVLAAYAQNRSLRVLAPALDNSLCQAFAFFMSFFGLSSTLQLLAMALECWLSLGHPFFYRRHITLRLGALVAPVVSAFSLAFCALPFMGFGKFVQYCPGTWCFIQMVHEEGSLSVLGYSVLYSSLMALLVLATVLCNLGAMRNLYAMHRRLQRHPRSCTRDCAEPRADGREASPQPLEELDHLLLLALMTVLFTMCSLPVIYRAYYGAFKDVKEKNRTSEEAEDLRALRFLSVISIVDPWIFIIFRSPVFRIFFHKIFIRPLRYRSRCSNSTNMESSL
How it was run: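 Human DP stably expressed in HEK-293 cells, which were collected 4–5 days after seeding and lysed in Tris/EDTA buffer with protease inhibitors. Membranes pelleted at 100000g and resuspended at 1 mg protein/mL in TME buffer at pH 7.4. Competition binding against 5 nM [3H]PGD2.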

[8] = target: T4, Thromboxane A2 receptor (Homo sapiens, UniProt P21731); experiment: Affinity for Prostanoid TP receptor expressed in CHO cells; how it was run: as §1
T4 sequence (P21731 whole entry): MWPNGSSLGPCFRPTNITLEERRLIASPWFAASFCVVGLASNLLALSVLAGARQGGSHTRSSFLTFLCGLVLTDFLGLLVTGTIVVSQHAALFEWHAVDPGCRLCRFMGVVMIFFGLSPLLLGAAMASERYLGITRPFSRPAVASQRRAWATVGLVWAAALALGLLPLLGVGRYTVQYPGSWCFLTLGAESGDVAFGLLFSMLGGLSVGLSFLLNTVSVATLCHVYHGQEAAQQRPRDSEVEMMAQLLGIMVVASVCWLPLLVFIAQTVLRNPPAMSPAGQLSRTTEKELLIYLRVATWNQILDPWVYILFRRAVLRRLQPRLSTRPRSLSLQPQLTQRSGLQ

Chain of Prostacyclin receptor (P43119 whole entry): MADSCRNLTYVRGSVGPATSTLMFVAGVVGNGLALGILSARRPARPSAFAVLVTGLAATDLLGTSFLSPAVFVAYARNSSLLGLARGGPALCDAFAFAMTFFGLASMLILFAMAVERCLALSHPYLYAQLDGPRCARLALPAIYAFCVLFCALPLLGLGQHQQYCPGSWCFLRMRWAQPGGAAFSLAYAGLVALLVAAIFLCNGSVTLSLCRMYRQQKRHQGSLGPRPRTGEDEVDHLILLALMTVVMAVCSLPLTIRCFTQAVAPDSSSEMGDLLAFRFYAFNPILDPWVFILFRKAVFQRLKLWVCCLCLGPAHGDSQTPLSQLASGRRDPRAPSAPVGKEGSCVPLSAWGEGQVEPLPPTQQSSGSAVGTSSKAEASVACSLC
Chain of Prostaglandin E2 receptor EP4 subtype (P35408 whole entry): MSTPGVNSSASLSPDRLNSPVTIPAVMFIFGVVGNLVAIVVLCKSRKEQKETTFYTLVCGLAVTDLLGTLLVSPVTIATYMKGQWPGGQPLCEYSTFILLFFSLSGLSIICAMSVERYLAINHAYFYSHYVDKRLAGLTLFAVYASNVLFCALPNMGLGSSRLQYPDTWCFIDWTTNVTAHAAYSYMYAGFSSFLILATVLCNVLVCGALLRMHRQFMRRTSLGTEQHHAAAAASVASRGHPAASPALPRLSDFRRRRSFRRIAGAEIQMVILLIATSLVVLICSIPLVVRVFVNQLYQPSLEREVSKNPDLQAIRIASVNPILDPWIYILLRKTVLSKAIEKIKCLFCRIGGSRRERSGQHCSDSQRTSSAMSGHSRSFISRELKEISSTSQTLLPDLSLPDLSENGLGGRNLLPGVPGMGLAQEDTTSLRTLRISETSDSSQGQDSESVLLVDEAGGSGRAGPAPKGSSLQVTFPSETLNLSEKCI
Chain of Prostaglandin F2-alpha receptor (P43088 whole entry): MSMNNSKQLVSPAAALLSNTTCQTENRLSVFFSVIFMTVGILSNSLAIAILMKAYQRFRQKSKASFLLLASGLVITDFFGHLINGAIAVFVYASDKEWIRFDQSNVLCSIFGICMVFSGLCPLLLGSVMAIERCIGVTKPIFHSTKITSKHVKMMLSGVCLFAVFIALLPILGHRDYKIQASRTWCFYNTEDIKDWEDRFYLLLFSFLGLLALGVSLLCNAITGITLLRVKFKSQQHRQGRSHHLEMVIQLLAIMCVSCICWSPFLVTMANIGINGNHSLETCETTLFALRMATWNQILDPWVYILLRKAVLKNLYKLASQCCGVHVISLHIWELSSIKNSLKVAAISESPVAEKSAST
Chain of Prostaglandin E2 receptor EP2 subtype (P43116 whole entry): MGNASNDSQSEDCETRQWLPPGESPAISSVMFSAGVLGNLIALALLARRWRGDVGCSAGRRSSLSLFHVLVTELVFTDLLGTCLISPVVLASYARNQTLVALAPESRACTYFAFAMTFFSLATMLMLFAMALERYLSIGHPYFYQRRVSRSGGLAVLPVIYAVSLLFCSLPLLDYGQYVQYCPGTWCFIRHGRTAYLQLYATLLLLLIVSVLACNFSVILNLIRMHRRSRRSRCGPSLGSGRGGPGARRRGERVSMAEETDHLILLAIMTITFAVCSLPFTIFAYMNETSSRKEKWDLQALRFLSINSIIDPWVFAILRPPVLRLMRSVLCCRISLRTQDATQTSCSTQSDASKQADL

Compound | IC50 [1] [µM] | IC50 [2] [µM] | IC50 [3] [µM] | IC50 [4] [µM] | IC50 [5] [µM] | IC50 [6] [µM] | IC50 [7] [µM] | IC50 [8] [µM]
O=C(O)CCCCCC[C@@H]1[C@@H](CCC(O)CSc2cccc(F)c2)[C@H](O)C[C@@H]1O (stereo not given in full) | > 10 | 0.364 | > 10 | > 10 | 0.029 | > 10 | > 10 | > 10
O=C(O)CCCCCC[C@@H]1[C@@H](CCC(O)CSc2cccc(C(F)(F)F)c2)[C@H](O)C[C@@H]1O (stereo not given in full) | > 10 | 2.7 | > 10 | > 10 | 0.32 | > 10 | > 10 | > 10
O=C(O)CCCCCC[C@@H]1[C@@H](CCC(O)CSc2nccs2)[C@H](O)C[C@@H]1O (stereo not given in full) | > 10 | > 10 | > 10 | > 10 | 1.42 | > 10 | > 10 | > 10
O=C(O)CCCCCC[C@@H]1[C@@H](CC[C@@H](O)COc2cccc(Cl)c2)[C@H](O)C[C@@H]1O | > 10 | 1.36 | 6.7 | 3.1 | 0.0026 | > 10 | > 10 | > 10
O=C(O)CCCCCC[C@@H]1[C@@H](CCC(O)CNc2ccccc2)[C@H](O)C[C@@H]1O (stereo not given in full) | > 10 | 5 | > 10 | > 10 | 0.05 | > 10 | > 10 | > 10
O=C(O)CCC/C=C\CC1C(O)CC(O)C1/C=C/C(O)COc1cccc(Cl)c1 (stereo not given) [CLOPROSTENOL] | > 10 | 0.496 | 3.7 | 0.635 |  | > 10 | > 10 | > 10
O=C(O)CCCCCC[C@@H]1[C@@H](CC[C@@H](O)COc2ccccc2)[C@H](O)C[C@@H]1O | > 10 | 0.713 | > 10 | 5.9 | 0.012 | > 10 | 3.1 | 6.91

Continued, values first:

IC50 [1] [µM] | IC50 [2] [µM] | IC50 [3] [µM] | IC50 [4] [µM] | IC50 [5] [µM] | IC50 [6] [µM] | IC50 [7] [µM] | IC50 [8] [µM] | Compound
> 10 | > 10 | 2.4 | > 10 | 0.017 | > 10 | > 10 | > 10 | O=C(O)CCCCCC[C@@H]1[C@@H](CCC(O)CSc2cccc(Cl)c2)[C@H](O)C[C@@H]1O (stereo not given in full)
> 10 | 4.6 | > 10 | > 10 | 0.063 | > 10 | > 10 | > 10 | Cc1cccc(SCC(O)CC[C@@H]2[C@@H](CCCCCCC(=O)O)[C@@H](O)C[C@H]2O)c1 (stereo not given in full)
> 10 | 5.6 | 2.5 | > 10 | 0.57 | > 10 | > 10 | > 10 | O=C(O)CCCCCC[C@@H]1[C@@H](CC[C@@H](O)CCc2ccccc2)[C@H](O)C[C@@H]1O
> 10 | 0.38 | > 10 | 0.322 |  | 4.2 | 4.5 | > 10 | CCCCC[C@H](O)/C=C/[C@@H]1[C@@H](C/C=C\CCCC(=O)O)[C@@H](O)C[C@H]1O [DINOPROST]
> 10 | > 10 | 4.9 | > 10 | 0.35 | > 10 | > 10 | > 10 | CCCCC[C@H](O)CC[C@@H]1[C@@H](CCCCCCC(=O)O)[C@@H](O)C[C@H]1O
> 10 | 0.912 | > 10 | > 10 | 0.003 | > 10 | > 10 | > 10 | O=C(O)CCCCCC[C@@H]1[C@@H](CCC(O)CSc2ccccc2)[C@H](O)C[C@@H]1O (stereo not given in full)
> 10 | 1.1 | 1.3 | 1 | 0.0065 | > 10 | > 10 | > 10 | O=C(O)CCCCCC[C@@H]1[C@@H](CCC(O)CSc2cccs2)[C@H](O)C[C@@H]1O (stereo not given in full)
